The subject of data set [1] is Mycobacterium tuberculosis. The experiment in a line: Antimycobacterial activity against Mycobacterium tuberculosis H37Rv by twofold dilution method. The data set is classed as functional, organism-based. Summed up:
(§1)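 M. tuberculosis H37Rv (ATCC 27294) grown in BACTEC 12B medium, tested by Microplate Alamar Blue Assay across 10 twofold dilutions from 100 to 0.19 µg/mL. IC90 and IC50 taken from dose–response curve fitting.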

For the next data set, the system named is Vero. The experiment in a line: Cytotoxicity against african green monkey Vero cells after 72 hrs by MTT assay. The data set is classed as cell-based. The note with it: Chlorocebus sabaeus. Summed up:
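VERO cell cytotoxicity screen: cells exposed to compound for 72 h, viability read by MTT (CellTiter 96 non-radioactive proliferation reagent); EC50 obtained by curve fitting of the dose–response.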

Data set [2] can be described thus: Chemical stability in DMSO-d6/D2O solution assessed as cyclization after 25 days. The data set is classed as physicochemical. The note with it: for Stability: 600 h.
Data set [3] can be described thus: Chemical stability in CD3OD solution assessed as cyclization after 25 days. The data set is classed as physicochemical. The conditions noted are these: read-out: Activity.
Data set [4] is described as follows: Chemical stability in DMSO-d6 solution assessed as cyclization after 25 days. The data set is classed as physicochemical. The conditions noted are these: 600 h.
For data set [5], the system named is Mycobacterium tuberculosis. The experiment in a line: Antimycobacterial activity against Mycobacterium tuberculosis. It is filed as functional, organism-based. The gist of the method: as §1
Data set [6] deals with Mycobacterium tuberculosis. Briefly: Antimycobacterial activity against Mycobacterium tuberculosis H37Rv at 6.25 ug/mL by twofold dilution method. The data set is classed as functional.
Data set [7] is described as follows: Solubility in DMSO-d6/D2O solution. It is filed as physicochemical.
A short description of data set [8]: Solubility in CD3OD solution. The data set is classed as physicochemical.

The structures appear in SMILES notation. Values after ≈ are worked out from the molar mass of the structure shown.

Here are results for 31 molecules from ChEMBL document CHEMBL1165967, “Synthesis and biological evaluation of pyrimidine analogs of antimycobacterial purines” (Bioorg Med Chem, 2010).

Regarding `COc1ccc(COc2cc(-c3ccco3)ncn2)cc1`, in [1], the IC50 was above 100 µg/mL and the IC90 was above 100 µg/mL.
On to `COc1ccc(CNc2nc(Cl)nc(-c3ccco3)c2NC=O)cc1`, for which the figures for the half-inhibitory concentration (IC50) (in data set [1]; in the data set with Vero) were below 0.2 µg/mL and above 40 µg/mL, respectively. Also, the IC90 in data set [1] turned out to be 0.2 µg/mL (≈ 0.557 µM). Also, the Stability result in [2] and in data set [4] was “Stable” throughout. Further, the degraded at 600 h in data set [3] was determined as 12%.
On to `CCNc1c(NCc2ccc(OC)cc2)ncnc1-c1ccco1`, for which, in [1], half-maximal inhibition (IC50) was put at 36 µg/mL (≈ 111 µM) and it took 46 µg/mL (≈ 142 µM) to reach the 90% level (IC90).
On to `COc1ccc(CN(C=O)c2c(-c3ccco3)nc[nH]c2=O)cc1`, for which, in data set [1], the half-inhibitory concentration (IC50) was determined as 68 µg/mL (≈ 209 µM) and the IC90 was 92 µg/mL (≈ 283 µM).
`COc1ccc(CNc2nc(OC)nc(-c3ccco3)c2NC=O)cc1`: the IC50 in [1] was 0.53 µg/mL (≈ 1.5 µM); in the data set with Vero, above 40 µg/mL. In data set [1], this molecule showed an IC90 of 1.5 µg/mL (≈ 4.23 µM). Also, the Stability result in data set [2] and in data set [4] was “Stable” in each case. In addition, the degraded at 600 h in data set [3] was determined as 12%.
With `COc1ccc(Cn2cnc3c(-c4ccco4)nc(Cl)nc32)cc1`, the 90% effect concentration (IC90) in data set [5] stood at 0.82 µg/mL (≈ 2.41 µM).
`CCc1nc(NCc2ccc(OC)cc2)c(NC=O)c(-c2ccco2)n1`: the IC50 is 0.26 µg/mL (≈ 0.738 µM) in data set [1] and above 40 µg/mL with Vero. Further, the IC90 in [1] was found to be 0.53 µg/mL (≈ 1.5 µM). Further, the degraded at 600 h in [3] came to 90%. The Stability result in data set [4] was “Stable”.
Take `COc1ccc(CNc2ncnc(-c3ccco3)c2N)cc1`: 6.25 µg/mL produced 0% inhibition in [6].
Take `COc1ccc(CNc2cc(-c3ccco3)nc(Cl)n2)cc1`: in data set [1], the IC50 was above 100 µg/mL and the IC90 is above 100 µg/mL.
With `COc1ccc(CNc2nc([N+](=O)[O-])nc(-c3ccco3)c2NC=O)cc1`, in data set [1], the IC50 turned out to be 0.59 µg/mL (≈ 1.6 µM) and the 90% effect level (IC90) was put at 1.1 µg/mL (≈ 2.98 µM). In the data set with Vero, this molecule returned a half-inhibitory concentration (IC50) above 40 µg/mL.
For the molecule `COc1ccc(CNc2ncnc(-c3ccco3)c2[N+](=O)[O-])cc1`, in [1], 13 µg/mL (≈ 39.8 µM) corresponded to half-maximal inhibition (IC50) and the IC90 is 21 µg/mL (≈ 64.4 µM).
Consider `COc1ccc(CN(C)c2ncnc(-c3ccco3)c2NC=O)cc1`, for which, in [1], the half-inhibitory concentration (IC50) is above 100 µg/mL and the IC90 was above 100 µg/mL.
For `COc1ccc(CNc2cc(-c3ccco3)ncn2)cc1`, at 6.25 µg/mL the inhibition in [6] was 0%.
On to `COc1ccc(CNc2nc(N(C)C)nc(-c3ccco3)c2NC=O)cc1`, for which, in data set [1], the IC50 amounted to 11 µg/mL (≈ 29.9 µM). The 90% effect level in data set [1] (IC90) was put at 26 µg/mL (≈ 70.8 µM). The Stability result in [2] and in [4] was “Stable” in each case. In data set [3], the degraded at 600 h stood at 12%.
In [1], `CNc1c(NCc2ccc(OC)cc2)ncnc1-c1ccco1` came in with an IC50 of 9 µg/mL (≈ 29 µM) and an IC90 of 15 µg/mL (≈ 48.3 µM).
Taken in the same sequence, the figures for `COc1ccc(CNc2ncnc(-c3ccco3)c2N(C)C)cc1` were 17 µg/mL (≈ 52.4 µM) and above 100 µg/mL.
Take `COc1ccc(CN(C)c2cc(-c3ccco3)nc(Cl)n2)cc1`: the figures for the half-maximal inhibitory concentration (IC50) (in data set [1]; with Vero) were 1.4 µg/mL (≈ 4.25 µM) and 22 µg/mL (≈ 66.7 µM), respectively. Also, in data set [1], the concentration for an effect of 90% (IC90) was determined as 3 µg/mL (≈ 9.1 µM).
On to `COc1ccc(CN(C)c2ncnc(-c3ccco3)c2N)cc1`, for which, in data set [1], the IC50 was 9.4 µg/mL (≈ 30.3 µM) and the IC90 turned out to be 17 µg/mL (≈ 54.8 µM).
In data set [1], `COc1ccc(Cn2cnc(-c3cncnc3-c3ccco3)c2)cc1` registered an IC50 of 62 µg/mL (≈ 187 µM) and an IC90 of 82 µg/mL (≈ 247 µM).
In data set [1], `COc1ccc(COc2cc(-c3ccco3)nc(Cl)n2)cc1` returned a 50% inhibitory concentration (IC50) above 100 µg/mL and an IC90 above 100 µg/mL.
In [1], `COc1ccc(COc2ncnc(-c3ccco3)c2NC=O)cc1` showed an IC50 above 100 µg/mL and an IC90 above 100 µg/mL.
In data set [1], `COc1ccc(CNc2ncnc(-c3ccco3)c2NC=O)cc1` returned an IC50 of 0.22 µg/mL (≈ 0.678 µM) and an IC90 of 0.56 µg/mL (≈ 1.73 µM). This molecule also registered an IC50 in the data set on Vero above 40 µg/mL. Moreover, the degraded at 600 h in [3] was found to be 90%. Further, the Stability result in data set [4] is “Stable”.
In data set [1], `COc1ccc(Cn2cncc2-c2cc(-c3ccco3)ncn2)cc1` registered an IC50 of 9.8 µg/mL (≈ 29.5 µM) and an IC90 of 14 µg/mL (≈ 42.1 µM).
Consider `COc1ccc(CNc2nc(C)nc(-c3ccco3)c2NC=O)cc1`, for which the IC50 was below 0.2 µg/mL in [1] and above 40 µg/mL in the data set on Vero. This molecule also gave a 90% effect concentration (IC90) in [1] of 0.33 µg/mL (≈ 0.975 µM). For the same molecule, the degraded at 600 h was 40% in data set [2] (DMSO-d6/D2O solution, read-out: Activity) and 90% in data set [3]. Besides, the Stability entry in data set [4] is on record as “Stable”.
`COc1ccc(Cn2cnc3c(-c4ccco4)ncnc32)cc1` had an IC50 in data set [5] below 0.2 µg/mL.
In data set [1], `COc1ccc(COc2ncnc(-c3ccco3)c2[N+](=O)[O-])cc1` registered an IC50 above 50 µg/mL and an IC90 above 50 µg/mL.
Take `NCC[C@H](O)C(=O)N[C@@H]1C[C@H](N)[C@@H](O[C@H]2O[C@H](CN)[C@@H](O)[C@H](O)[C@H]2O)[C@H](O)[C@H]1O[C@H]1O[C@H](CO)[C@@H](O)[C@H](N)[C@H]1O.O=S(=O)(O)O`: in data set [1], the IC50 came out at 0.07 µg/mL and the 90% effect level (IC90) was put at 0.13 µg/mL.
In [1], `COc1ccc(CN(C)c2cc(-c3ccco3)ncn2)cc1` displayed an IC50 of 5.5 µg/mL (≈ 18.6 µM) and an IC90 of 7.1 µg/mL (≈ 24 µM). For the same molecule, the solubility result in data set [7] was “Insoluble”. In addition, in data set [8], the solubility entry is “Insoluble”.
As for `COc1ccc(CNc2nc(F)nc(-c3ccco3)c2NC=O)cc1`, the IC50 was below 0.2 µg/mL in data set [1] and above 40 µg/mL with Vero. In data set [1], this molecule had an IC90 below 0.2 µg/mL. Further, the Stability result in [2] and in data set [4] was “Stable” each time.
In [1], `COc1ccc(COc2ncnc(-c3ccco3)c2N)cc1` showed an IC50 above 100 µg/mL and an IC90 above 100 µg/mL.
As for `COc1ccc(CN(C)c2ncnc(-c3ccco3)c2[N+](=O)[O-])cc1`, in data set [1], half-maximal inhibition (IC50) was put at 5.7 µg/mL (≈ 16.7 µM) and the 90% effect level (IC90) was put at 13 µg/mL (≈ 38.2 µM).

For orientation: IC50 means the concentration needed to halve the response being measured. As a reminder, the IC90 is the point of the concentration-response curve where the effect stands at 90%. As a reminder, the inhibition is the drop in the measured response relative to a control, in per cent.
